Data set [1] deals with Mitogen-activated protein kinase kinase kinase 8 (Homo sapiens, UniProt P41279). Description: Inhibition of MAP3K8 (unknown origin) in the presence of [33P]ATP by kinase hotspot assay.
For data set [2], the target named is RAF proto-oncogene serine/threonine-protein kinase (Homo sapiens, UniProt P04049). Description: Inhibition of RAF1 (unknown origin) in the presence of [33P]ATP by kinase hotspot assay.
Data set [3] deals with DNA-dependent protein kinase catalytic subunit (Homo sapiens, UniProt P78527). Kind of data set: Inhibition of DNA-PK (unknown origin) in the presence of [33P]ATP by kinase hotspot assay.
DNA-dependent protein kinase catalytic subunit, sequence (P78527 whole entry): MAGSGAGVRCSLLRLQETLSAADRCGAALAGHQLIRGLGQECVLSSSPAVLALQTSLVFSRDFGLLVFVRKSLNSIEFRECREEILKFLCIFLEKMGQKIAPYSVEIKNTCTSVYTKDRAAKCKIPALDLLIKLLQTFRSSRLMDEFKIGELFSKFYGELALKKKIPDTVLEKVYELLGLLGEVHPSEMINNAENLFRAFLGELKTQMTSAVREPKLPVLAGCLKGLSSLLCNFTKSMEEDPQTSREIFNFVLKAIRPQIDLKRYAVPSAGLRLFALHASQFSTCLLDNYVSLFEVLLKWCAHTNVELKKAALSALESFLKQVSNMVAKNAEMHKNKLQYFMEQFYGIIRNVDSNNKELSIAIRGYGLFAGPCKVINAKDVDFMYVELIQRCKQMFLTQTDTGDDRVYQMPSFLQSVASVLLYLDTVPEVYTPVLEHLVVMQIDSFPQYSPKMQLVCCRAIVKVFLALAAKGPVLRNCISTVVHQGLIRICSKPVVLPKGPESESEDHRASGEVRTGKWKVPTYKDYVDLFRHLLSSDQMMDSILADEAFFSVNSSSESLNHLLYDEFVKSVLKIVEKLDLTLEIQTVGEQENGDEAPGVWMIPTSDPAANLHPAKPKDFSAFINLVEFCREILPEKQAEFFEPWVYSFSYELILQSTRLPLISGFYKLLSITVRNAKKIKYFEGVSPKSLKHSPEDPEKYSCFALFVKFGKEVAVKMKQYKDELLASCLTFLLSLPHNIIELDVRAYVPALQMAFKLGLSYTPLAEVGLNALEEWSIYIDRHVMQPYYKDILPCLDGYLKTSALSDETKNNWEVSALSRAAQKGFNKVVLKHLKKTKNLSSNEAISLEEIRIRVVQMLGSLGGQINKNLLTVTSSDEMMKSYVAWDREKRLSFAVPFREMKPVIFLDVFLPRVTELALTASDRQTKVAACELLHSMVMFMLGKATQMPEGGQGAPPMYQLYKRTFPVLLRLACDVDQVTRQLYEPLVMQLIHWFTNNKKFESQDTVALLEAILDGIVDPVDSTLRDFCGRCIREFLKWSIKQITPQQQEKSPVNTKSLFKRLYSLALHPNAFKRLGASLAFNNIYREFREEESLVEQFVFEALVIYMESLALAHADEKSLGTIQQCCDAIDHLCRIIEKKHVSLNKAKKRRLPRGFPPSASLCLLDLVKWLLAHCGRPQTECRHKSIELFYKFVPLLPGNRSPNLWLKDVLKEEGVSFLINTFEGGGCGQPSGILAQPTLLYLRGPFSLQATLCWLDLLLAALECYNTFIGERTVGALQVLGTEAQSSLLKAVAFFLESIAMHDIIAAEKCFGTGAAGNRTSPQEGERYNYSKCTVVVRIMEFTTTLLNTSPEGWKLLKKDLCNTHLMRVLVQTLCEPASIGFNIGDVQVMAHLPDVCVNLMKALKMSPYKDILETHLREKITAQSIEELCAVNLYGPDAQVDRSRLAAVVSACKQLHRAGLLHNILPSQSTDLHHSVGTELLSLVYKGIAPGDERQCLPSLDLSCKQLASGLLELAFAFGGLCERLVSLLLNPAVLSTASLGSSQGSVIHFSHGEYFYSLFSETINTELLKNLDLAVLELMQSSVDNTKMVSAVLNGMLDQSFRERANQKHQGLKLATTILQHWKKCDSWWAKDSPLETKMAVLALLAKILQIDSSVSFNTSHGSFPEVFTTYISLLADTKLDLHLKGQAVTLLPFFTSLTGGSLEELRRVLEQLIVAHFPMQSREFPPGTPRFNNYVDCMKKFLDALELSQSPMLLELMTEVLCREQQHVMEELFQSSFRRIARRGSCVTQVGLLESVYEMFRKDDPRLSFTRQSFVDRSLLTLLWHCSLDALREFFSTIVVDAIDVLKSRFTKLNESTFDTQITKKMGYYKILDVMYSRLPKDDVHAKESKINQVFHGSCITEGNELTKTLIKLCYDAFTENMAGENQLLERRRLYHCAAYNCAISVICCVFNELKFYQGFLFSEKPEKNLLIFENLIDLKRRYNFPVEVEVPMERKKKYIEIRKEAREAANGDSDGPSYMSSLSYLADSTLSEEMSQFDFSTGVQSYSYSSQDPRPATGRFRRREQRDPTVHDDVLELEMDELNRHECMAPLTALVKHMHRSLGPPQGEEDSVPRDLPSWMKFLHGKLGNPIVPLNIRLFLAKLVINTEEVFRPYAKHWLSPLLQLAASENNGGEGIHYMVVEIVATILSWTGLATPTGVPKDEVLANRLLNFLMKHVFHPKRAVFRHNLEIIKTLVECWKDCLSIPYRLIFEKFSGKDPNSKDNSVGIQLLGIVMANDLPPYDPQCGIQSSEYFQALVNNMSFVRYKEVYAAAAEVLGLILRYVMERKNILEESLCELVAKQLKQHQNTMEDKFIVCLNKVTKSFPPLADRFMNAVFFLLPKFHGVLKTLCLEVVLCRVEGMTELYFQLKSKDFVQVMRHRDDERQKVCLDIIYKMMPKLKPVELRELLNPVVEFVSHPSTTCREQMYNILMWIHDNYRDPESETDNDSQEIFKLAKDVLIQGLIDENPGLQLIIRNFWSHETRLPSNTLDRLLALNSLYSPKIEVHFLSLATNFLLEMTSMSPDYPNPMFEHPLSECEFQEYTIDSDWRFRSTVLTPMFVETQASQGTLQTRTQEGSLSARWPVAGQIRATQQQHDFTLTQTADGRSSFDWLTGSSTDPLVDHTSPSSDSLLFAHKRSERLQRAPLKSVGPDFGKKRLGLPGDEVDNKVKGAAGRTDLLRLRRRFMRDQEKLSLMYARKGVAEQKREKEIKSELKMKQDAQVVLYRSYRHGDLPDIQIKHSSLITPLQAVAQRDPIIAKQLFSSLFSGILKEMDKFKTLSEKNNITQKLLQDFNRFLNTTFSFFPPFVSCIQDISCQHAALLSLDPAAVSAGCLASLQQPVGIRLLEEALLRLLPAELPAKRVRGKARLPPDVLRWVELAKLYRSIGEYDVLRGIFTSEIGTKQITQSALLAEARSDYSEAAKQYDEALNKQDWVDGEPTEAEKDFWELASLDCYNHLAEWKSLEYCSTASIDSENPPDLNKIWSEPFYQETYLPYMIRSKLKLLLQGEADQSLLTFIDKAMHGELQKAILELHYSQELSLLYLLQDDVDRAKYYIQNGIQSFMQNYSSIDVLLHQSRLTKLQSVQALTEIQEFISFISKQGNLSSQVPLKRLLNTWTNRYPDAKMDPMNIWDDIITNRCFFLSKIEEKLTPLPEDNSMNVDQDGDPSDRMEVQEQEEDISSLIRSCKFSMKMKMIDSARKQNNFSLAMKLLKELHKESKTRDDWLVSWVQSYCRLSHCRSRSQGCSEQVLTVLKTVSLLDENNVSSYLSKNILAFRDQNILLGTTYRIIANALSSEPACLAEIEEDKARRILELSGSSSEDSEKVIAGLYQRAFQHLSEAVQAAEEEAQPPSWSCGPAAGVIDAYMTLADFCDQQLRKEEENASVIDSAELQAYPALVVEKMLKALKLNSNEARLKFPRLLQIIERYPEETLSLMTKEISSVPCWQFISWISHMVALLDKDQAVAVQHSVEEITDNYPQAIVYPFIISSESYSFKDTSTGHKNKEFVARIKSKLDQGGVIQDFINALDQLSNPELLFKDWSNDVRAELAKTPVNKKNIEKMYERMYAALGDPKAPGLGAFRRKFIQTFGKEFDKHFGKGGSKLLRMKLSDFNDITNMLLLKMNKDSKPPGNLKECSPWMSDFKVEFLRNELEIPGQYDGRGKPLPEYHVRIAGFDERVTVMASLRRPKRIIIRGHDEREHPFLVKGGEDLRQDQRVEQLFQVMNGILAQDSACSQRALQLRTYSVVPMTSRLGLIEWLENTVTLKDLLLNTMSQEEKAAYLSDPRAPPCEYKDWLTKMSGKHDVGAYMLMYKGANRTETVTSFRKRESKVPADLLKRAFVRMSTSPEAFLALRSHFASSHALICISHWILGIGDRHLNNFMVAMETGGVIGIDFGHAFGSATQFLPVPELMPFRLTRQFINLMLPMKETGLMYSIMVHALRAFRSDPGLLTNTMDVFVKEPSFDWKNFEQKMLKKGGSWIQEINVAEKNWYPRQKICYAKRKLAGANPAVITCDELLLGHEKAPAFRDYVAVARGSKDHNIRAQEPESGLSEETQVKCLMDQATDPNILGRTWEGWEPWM
The target in data set [4] is Serine/threonine-protein kinase mTOR (Homo sapiens, UniProt P42345). Kind of data set: Inhibition of mTOR (unknown origin) in the presence of [33P]ATP by kinase hotspot assay.
The test system of data set [5] is LNCaP. Description: Induction of cell cycle arrest in human LNCaP cells with IR-induced DNA damage assessed as reduction in number of cells at G2 phase at 10 uM incubated for 24 hrs in the presence of 5 Gy by PI-staining-based flow cytometry analysis. It counts as functional. The method in brief: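 LNCaP cells given 5 Gy x-ray alone or with agent (10 μm, 24 h). Propidium iodide staining and flow cytometric DNA content analysis of cell cycle phases; performed in triplicate.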

Data set [6] addresses Inhibitor of nuclear factor kappa-B kinase subunit alpha (Homo sapiens, UniProt O15111). Kind of data set: Inhibition of IKKalpha (unknown origin) in the presence of [33P]ATP by kinase hotspot assay.
The target in data set [7] is Receptor tyrosine-protein kinase erbB-2 (Homo sapiens, UniProt P04626). Kind of data set: Inhibition of HER2 (unknown origin) in the presence of [33P]ATP by kinase hotspot assay.
Data set [8] concerns the target Serine/threonine-protein kinase pim-1 (Homo sapiens, UniProt P11309). Kind of data set: Inhibition of PIM1 (unknown origin) in the presence of [33P]ATP by kinase hotspot assay.
For data set [9], the target named is Serine/threonine-protein kinase Chk1 (Homo sapiens, UniProt O14757). Kind of data set: Inhibition of CHK1 (unknown origin) in the presence of [33P]ATP by kinase hotspot assay.
For data set [10], the target named is Serine/threonine-protein kinase Sgk1 (Homo sapiens, UniProt O00141). Kind of data set: Inhibition of SGK1 (unknown origin) in the presence of [33P]ATP by kinase hotspot assay.
Data set [11] has as its target Mitogen-activated protein kinase 3 (Homo sapiens, UniProt P27361). Kind of data set: Inhibition of ERK1 (unknown origin) in the presence of [33P]ATP by kinase hotspot assay.
Data set [12] has as its target Tyrosine-protein kinase receptor TYRO3 (Homo sapiens, UniProt Q06418). Kind of data set: Inhibition of TYRO3 (unknown origin) in the presence of [33P]ATP by kinase hotspot assay.
Data set [13] addresses RAC-alpha serine/threonine-protein kinase (Homo sapiens, UniProt P31749). Kind of data set: Inhibition of AKT1 (unknown origin) in the presence of [33P]ATP by kinase hotspot assay.
For the next data set, the target named is Wee1-like protein kinase (Homo sapiens, UniProt P30291). Description: Inhibition of WEE1 (unknown origin) in the presence of [33P]ATP by kinase hotspot assay.
Data set [14] concerns the target Tyrosine-protein kinase Lck (Homo sapiens, UniProt P06239). Kind of data set: Inhibition of LCK (unknown origin) in the presence of [33P]ATP by kinase hotspot assay.
In data set [15] the target is Platelet-derived growth factor receptor alpha (Homo sapiens, UniProt P16234). Description: Inhibition of PDGFRalpha (unknown origin) in the presence of [33P]ATP by kinase hotspot assay.
The target of data set [16] is Tyrosine-protein kinase BTK (Homo sapiens, UniProt Q06187). Kind of data set: Inhibition of BTK (unknown origin) in the presence of [33P]ATP by kinase hotspot assay.
Data set [17] concerns the target Tyrosine-protein kinase JAK2 (Homo sapiens, UniProt O60674). Kind of data set: Inhibition of JAK2 (unknown origin) in the presence of [33P]ATP by kinase hotspot assay.
In data set [18] the test system is LNCaP. Description: Antitumor activity against irradiated human LNCaP-caAck FLAG-tagged KD ATM expressing cells xenografted mouse assessed as inhibition of tumor growth at 4 mg/kg on day 12. Type of data set: functional, organism-based. The method in brief:
(§1)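 Castrated male nude mice received LNCaP-caAck cells transfected with FLAG-tagged kinase-dead or wild-type ATM constructs (CMV promoter), irradiated 1.5 Gy before injection. Inhibitor 4 mg/kg per injection starting day 12 after cell injection, then on days 15, 19, 23 and 27; n = 5 mice per group; tumor growth followed.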

Data set [19] deals with LNCaP. Kind of data set: Antitumor activity against irradiated human LNCaP-caAck FLAG-tagged wild-type ATM expressing cells xenografted mouse assessed as inhibition of tumor growth at 4 mg/kg on day 12. Type of data set: functional, organism-based. In short, it runs like this:
as §1

Data set [20] has as its system LNCaP. Kind of data set: Antitumor activity against irradiated human LNCaP-caAck expressing cells xenografted mouse assessed as necrosis at 4 mg/kg on 7th day by Hematoxylin and eosin staining. It counts as functional, organism-based. In short, it runs like this:
(§2)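 Irradiated (1.5 Gy) LNCaP-caAck xenografts in castrated nude mice dosed 4 mg/kg from day 7 (DMSO control) were excised, fixed, paraffin-embedded and sectioned. Sections stained with H&E, or for ATM by IHC: citrate pH 6.0 retrieval at 95 °C 30 min, rabbit monoclonal ATM antibody 1:300 overnight 4 °C, biotin secondary/streptavidin-peroxidase, DAB, hematoxylin counterstain.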

Data set [21] concerns the target Phosphatidylinositol 4,5-bisphosphate 3-kinase catalytic subunit alpha isoform (Homo sapiens, UniProt P42336). Description: Inhibition of PI3Kalpha (unknown origin) in the presence of [33P]ATP by kinase hotspot assay.
The target of the next data set is Activated CDC42 kinase 1 (Homo sapiens, UniProt Q07912). Kind of data set: Inhibition of Ack1 (unknown origin) in the presence of [33P]ATP by kinase hotspot assay.
A short description of data set [22]: Toxicity in mouse assessed as change in body weight. Particulars: in vivo. In short, it runs like this: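 Body weight of castrated nude mice bearing LNCaP-caAck xenografts tracked during dosing at 4 mg/kg per injection (day 7, then days 11–27 every 4 days) versus DMSO-injected controls; morbidity also noted.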
Data set [23] concerns the target Phosphatidylinositol 4,5-bisphosphate 3-kinase catalytic subunit beta isoform (Homo sapiens, UniProt P42338). Description: Inhibition of PI3Kbeta (unknown origin) in the presence of [33P]ATP by kinase hotspot assay.
The target of another data set is Insulin receptor (Homo sapiens, UniProt P06213). Description: Inhibition of IR (unknown origin) in the presence of [33P]ATP by kinase hotspot assay.
The target of data set [24] is Tyrosine-protein kinase Lyn (Homo sapiens, UniProt P07948).
For data set [25], the system named is LNCaP. Description: Antitumor activity against unirradiated human LNCaP-caAck expressing cells xenografted mouse assessed as reduction in tumor growth at 4 mg/kg on 7th day. It counts as functional. Also on record: scale not given: the % may be the effect or the level left. The method in brief:
(§3)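 LNCaP-caAck cells (2 × 10⁶), unirradiated or irradiated 1.5 Gy, in PBS/Matrigel 1:1, injected subcutaneously into flanks of castrated male nude mice. Inhibitor 4 mg/kg per injection on day 7 post-implantation, then days 11, 15, 19, 23, 27; DMSO control; n = 8 per group. Caliper tumor volumes twice weekly; two independent experiments.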

Data set [26] has as its system LNCaP. Kind of data set: Antitumor activity against irradiated human LNCaP-caAck expressing cells xenografted mouse assessed as reduction in ATM expression level at 4 mg/kg on 7th day by immunohistochemical staining. Type of data set: functional, organism-based. The method in brief: as §2
Data set [27] has as its target Glycogen synthase kinase-3 alpha (Homo sapiens, UniProt P49840). Description: Inhibition of GSK3alpha (unknown origin) in the presence of [33P]ATP by kinase hotspot assay.
The test system of data set [28] is LNCaP. Kind of data set: Induction of cell cycle arrest in human LNCaP cells with IR-induced DNA damage assessed as reduction in proportion of cells at G2 phase at 5 uM incubated for 24 hrs in the presence of 5 Gy by PI-staining-based flow cytometry analysis. Type of data set: functional. Also on record: scale not given: the % may be the effect or the level left. In short, it runs like this: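 LNCaP cells left untreated, given 5 Gy x-ray, inhibitor (5 μm, 24 h), or both; harvested 16 h after irradiation. Nuclei processed with trypsin, trypsin inhibitor/RNase A, then propidium iodide; DNA content of 20,000 cells by flow cytometry, cell cycle modelled. Three independent experiments.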

For data set [29], the target named is Tyrosine-protein kinase ABL1 (Homo sapiens, UniProt P00519). Kind of data set: Inhibition of ABL1 (unknown origin) in the presence of [33P]ATP by kinase hotspot assay.
Data set [30] addresses Insulin-like growth factor 1 receptor (Homo sapiens, UniProt P08069). Kind of data set: Inhibition of IGF1R (unknown origin) in the presence of [33P]ATP by kinase hotspot assay.
The target of data set [31] is RAC-gamma serine/threonine-protein kinase (Homo sapiens, UniProt Q9Y243). Description: Inhibition of AKT3 (unknown origin) in the presence of [33P]ATP by kinase hotspot assay.
RAC-gamma serine/threonine-protein kinase, sequence (Q9Y243 whole entry): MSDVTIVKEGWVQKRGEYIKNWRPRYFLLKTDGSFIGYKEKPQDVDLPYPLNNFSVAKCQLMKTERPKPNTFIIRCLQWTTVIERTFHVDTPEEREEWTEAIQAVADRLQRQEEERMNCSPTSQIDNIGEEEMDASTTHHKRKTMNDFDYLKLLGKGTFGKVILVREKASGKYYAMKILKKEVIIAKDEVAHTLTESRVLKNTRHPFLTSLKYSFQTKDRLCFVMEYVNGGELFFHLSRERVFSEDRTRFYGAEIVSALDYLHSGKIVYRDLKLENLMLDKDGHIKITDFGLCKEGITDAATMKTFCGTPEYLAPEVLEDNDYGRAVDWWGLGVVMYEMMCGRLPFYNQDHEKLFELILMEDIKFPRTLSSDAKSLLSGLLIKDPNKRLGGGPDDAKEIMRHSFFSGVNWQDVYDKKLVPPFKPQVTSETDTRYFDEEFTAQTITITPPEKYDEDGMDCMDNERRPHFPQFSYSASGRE
Data set [32] has as its system LNCaP. Kind of data set: Antitumor activity against irradiated human LNCaP-caAck expressing cells xenografted mouse assessed as reduction in tumor growth at 4 mg/kg on 7th day. Type of data set: functional, organism-based. In short, it runs like this: as §3
For data set [33], the target named is Vascular endothelial growth factor receptor 2 (Homo sapiens, UniProt P35968). Kind of data set: Inhibition of VEGFR2 (unknown origin) in the presence of [33P]ATP by kinase hotspot assay.
Data set [34] concerns LNCaP. Kind of data set: Induction of cell cycle arrest in human LNCaP cells with IR-induced DNA damage assessed as high number of cells with DSBs at 5 uM after 5 hrs in the presence of 15 Gy by flow cytometry analysis. It counts as functional, cell-based.
In data set [35] the target is Tyrosine-protein kinase receptor UFO (Homo sapiens, UniProt P30530). Kind of data set: Inhibition of AXL (unknown origin) in the presence of [33P]ATP by kinase hotspot assay.

Calls of active or inactive are those of the source. The rule behind the calls is not given here.

Mitogen-activated protein kinase kinase kinase 8, sequence (P41279 whole entry): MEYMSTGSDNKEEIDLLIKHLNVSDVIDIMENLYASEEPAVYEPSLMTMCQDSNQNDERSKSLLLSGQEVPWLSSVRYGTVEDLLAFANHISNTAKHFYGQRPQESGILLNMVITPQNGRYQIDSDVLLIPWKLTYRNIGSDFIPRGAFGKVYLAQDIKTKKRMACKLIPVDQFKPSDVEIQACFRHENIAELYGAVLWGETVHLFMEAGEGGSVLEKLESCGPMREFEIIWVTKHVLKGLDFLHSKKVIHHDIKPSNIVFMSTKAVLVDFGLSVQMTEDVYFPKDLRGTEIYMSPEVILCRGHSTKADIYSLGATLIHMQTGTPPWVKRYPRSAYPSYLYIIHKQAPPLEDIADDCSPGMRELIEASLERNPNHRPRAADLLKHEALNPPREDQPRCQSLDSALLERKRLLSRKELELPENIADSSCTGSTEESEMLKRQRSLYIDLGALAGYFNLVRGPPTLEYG

Consider `CN[C@@H]1C[C@H]2O[C@@](C)([C@@H]1OC)n1c3ccccc3c3c4c(c5c6ccccc6n2c5c31)C(=O)NC4` [STAUROSPORINE], for which the concentration for half-maximal inhibition (IC50) is over 20000 nM in data set [1] (read-out: IC50), “Not Active” in data set [2], “Not Active” in data set [3] and “Not Active” in data set [4].

As to `O=c1cc(-c2cccc3c2Sc2ccccc2S3)oc(N2CCOCC2)c1`, in the data set with LNCaP [5], the outcome was Active.

On to `c1ccc(-c2oc3ncnc(NC[C@@H]4CCCO4)c3c2-c2ccccc2)cc1`, for which the half-maximal inhibitory concentration (IC50) entry in [6], in data set [7], in data set [8], in data set [9], in data set [10] and in data set [11] was “Not Active” throughout. Also, the IC50 entry was “Not Active” in data set [12]; “Not Active” in data set [13]; “Not Active” at Wee1-like protein kinase; 432 nM in [14]; “Not Active” in [15]; 872 nM in [16]. Moreover, the IC50 result was “Not Active” in [17]; “Not Active” in data set [1]; “Not Active” in [21]; 21.6 nM at Activated CDC42 kinase 1; “Not Active” in data set [23]; “Not Active” in [2]. Also, the IC50 entry on Insulin receptor is “Not Active”; in data set [3], “Not Active”; in data set [24] it was 347 nM; in data set [27], “Not Active”; in [4], “Not Active”; in data set [29], 706 nM. Further, the IC50 result in data set [30], in data set [31], in [33] and in data set [35] was “Not Active” each time. Further, the inhibition entry in the data set with LNCaP [18] was “Active”. Also, in the data set on LNCaP [19], the inhibition entry is “inactive”. In addition, the result with LNCaP [20], with LNCaP [26], in the data set with LNCaP [5], with LNCaP [32] and in the data set with LNCaP [34] was Active. Besides, the Activity entry in data set [22] is “Non-Toxic”; in the data set with LNCaP [25], about 50%; with LNCaP [28], 38%.

Turning to `C[S+](C)[O-]` [DIMETHYL SULFOXIDE], in [22], the Activity result is on record as “Non-Toxic”.
